Legend:
[1] = Cell cycle arrest in KB/HeLa cells assessed as accumulation at G1 phase at 0.1 nM after 24 hrs by flow cytometric analysis; format: functional, cell-based; settings: Homo sapiens
Procedure, shortened: (§1)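 Subconfluent KB/HeLa cells exposed to a range of compound concentrations for 24 h. Cell cycle phase distribution determined by flow cytometry. Experiments run at least in duplicate (n = 2).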

[2] = Cell cycle arrest in KB/HeLa cells assessed as accumulation at G2M phase at 10 nM after 24 hrs by flow cytometric analysis; format: functional, cell-based; settings: Homo sapiens; procedure, shortened: as §1
[3] = Cell cycle arrest in KB/HeLa cells assessed as accumulation at S phase at 1 nM after 24 hrs by flow cytometric analysis; format: functional, cell-based; settings: Homo sapiens; procedure, shortened: as §1
SF-268 = test: Cytotoxicity against human SF268 cells after 48 hrs by XTT assay; format: functional, cell-based; settings: SF-268, 48 h
Procedure, shortened: (§2)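 XTT proliferation assay with 48 h incubation with test compound. Each experiment run at least in duplicate (n = 2). IC50 calculated by nonlinear regression of dose-response curves.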

[4] = Cell cycle arrest in KB/HeLa cells assessed as accumulation at S phase at 0.3 nM after 24 hrs by flow cytometric analysis; format: functional, cell-based; settings: Homo sapiens; procedure, shortened: as §1
Tubulin [5] = molecular target: Tubulin (Sus scrofa, UniProt P02554+P02550); test: Inhibition of porcine brain tubulin polymerization
L1210 [6] = test: Antiproliferative activity against mouse L1210 cells after 48 hrs by XTT assay; format: functional, cell-based; settings: L1210, 48 h; procedure, shortened: as §2
P388 [7] = test: Antiproliferative activity against mouse P388 cells after 48 hrs by XTT assay; format: functional, cell-based; settings: P388, 48 h; procedure, shortened: as §2
[8] = Cell cycle arrest in KB/HeLa cells assessed as accumulation at G1 phase at 100 nM after 24 hrs by flow cytometric analysis; format: functional, cell-based; settings: Homo sapiens; procedure, shortened: as §1
[9] = Cell cycle arrest in KB/HeLa cells assessed as accumulation at S phase at 0.1 nM after 24 hrs by flow cytometric analysis; format: functional, cell-based; settings: Homo sapiens; procedure, shortened: as §1
RKO [10] = test: Cytotoxicity against human RKO cells with ectopic-inducible expression of p27kip1 after 48 hrs by XTT assay; format: functional, cell-based; procedure, shortened: as §2
[11] = Cytotoxicity against human KB/HeLa cells after 48 hrs by XTT assay; format: functional, cell-based; procedure, shortened: as §2
[12] = Cell cycle arrest in KB/HeLa cells assessed as accumulation at G2M phase at 316 nM after 24 hrs by flow cytometric analysis; format: functional, cell-based; settings: Homo sapiens; procedure, shortened: as §1
[13] = Cell cycle arrest in KB/HeLa cells assessed as accumulation at G1 phase at 1 nM after 24 hrs by flow cytometric analysis; format: functional, cell-based; settings: Homo sapiens; procedure, shortened: as §1
[14] = Cell cycle arrest in KB/HeLa cells assessed as accumulation at S phase at 31.6 nM after 24 hrs by flow cytometric analysis; format: functional, cell-based; settings: Homo sapiens; procedure, shortened: as §1
[15] = Cell cycle arrest in KB/HeLa cells assessed as accumulation at G2M phase at 0.1 nM after 24 hrs by flow cytometric analysis; format: functional, cell-based; settings: Homo sapiens; procedure, shortened: as §1
[16] = Cell cycle arrest in KB/HeLa cells assessed as accumulation at G2/M phase after 24 hrs by flow cytometric analysis; format: functional, cell-based; settings: Homo sapiens; procedure, shortened: as §1
SK-OV-3 = test: Cytotoxicity against human SKOV3 cells after 48 hrs by XTT assay; format: functional, cell-based; settings: SK-OV-3, 48 h; procedure, shortened: as §2
[17] = Cell cycle arrest in KB/HeLa cells assessed as accumulation at S phase at 316 nM after 24 hrs by flow cytometric analysis; format: functional, cell-based; settings: Homo sapiens; procedure, shortened: as §1
[18] = Cell cycle arrest in KB/HeLa cells assessed as accumulation at S phase at 1000 nM after 24 hrs by flow cytometric analysis; format: functional, cell-based; settings: Homo sapiens; procedure, shortened: as §1
[19] = Cell cycle arrest in KB/HeLa cells assessed as accumulation at G2M phase at 0.3 nM after 24 hrs by flow cytometric analysis; format: functional, cell-based; settings: Homo sapiens; procedure, shortened: as §1
[20] = Cell cycle arrest in KB/HeLa cells assessed as accumulation at G2M phase at 3.16 nM after 24 hrs by flow cytometric analysis; format: functional, cell-based; settings: Homo sapiens
[21] = Cell cycle arrest in KB/HeLa cells assessed as accumulation at G2M phase at 1000 nM after 24 hrs by flow cytometric analysis; format: functional, cell-based; settings: Homo sapiens; procedure, shortened: as §1
[22] = Antiproliferative activity against rat L12 cells after 48 hrs by XTT assay; format: functional, cell-based
[23] = Cell cycle arrest in KB/HeLa cells assessed as accumulation at G1 phase at 31.6 nM after 24 hrs by flow cytometric analysis; format: functional, cell-based; settings: Homo sapiens; procedure, shortened: as §1
Tubulin [24] = test: Displacement of [3H]colchicine from biotinylated tubulin by scintillation proximity assay; format: protein-complex assay, Homo sapiens
[25] = Cell cycle arrest in KB/HeLa cells assessed as accumulation at G1 phase at 1000 nM after 24 hrs by flow cytometric analysis; format: functional, cell-based; settings: Homo sapiens; procedure, shortened: as §1
[26] = Cell cycle arrest in KB/HeLa cells assessed as accumulation at G1 phase at 316 nM after 24 hrs by flow cytometric analysis; format: functional, cell-based; settings: Homo sapiens; procedure, shortened: as §1
[27] = Cell cycle arrest in KB/HeLa cells assessed as accumulation at G1 phase at 3.16 nM after 24 hrs by flow cytometric analysis; format: functional, cell-based; settings: Homo sapiens; procedure, shortened: as §1
[28] = Cell cycle arrest in KB/HeLa cells assessed as accumulation at G2M phase at 31.6 nM after 24 hrs by flow cytometric analysis; format: functional, cell-based; settings: Homo sapiens; procedure, shortened: as §1
[29] = Cell cycle arrest in KB/HeLa cells assessed as accumulation at S phase at 100 nM after 24 hrs by flow cytometric analysis; format: functional, cell-based; settings: Homo sapiens; procedure, shortened: as §1
[30] = Cell cycle arrest in KB/HeLa cells assessed as accumulation at G1 phase at 10 nM after 24 hrs by flow cytometric analysis; format: functional, cell-based; settings: Homo sapiens; procedure, shortened: as §1
P388 [31] = test: Antiproliferative activity against mouse adriamycin-resistant P388 cells after 48 hrs by XTT assay; format: functional, cell-based; settings: P388, 48 h; procedure, shortened: as §2
[32] = Cell cycle arrest in KB/HeLa cells assessed as accumulation at G2M phase at 100 nM after 24 hrs by flow cytometric analysis; format: functional, cell-based; settings: Homo sapiens; procedure, shortened: as §1
K562 = test: Antiproliferative activity against human K562 cells after 48 hrs; format: functional, cell-based; settings: K562, 48 h
Procedure, shortened: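 Growth of K562 cells measured by counting cells with a hemocytometer after 48 h (2 days) of drug treatment. IC50 is the mean of at least three independent determinations.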

L1210 [33] = test: Antiproliferative activity against mouse vincristine-resistant L1210 cells after 48 hrs by XTT assay; format: functional, cell-based; settings: L1210, 48 h; procedure, shortened: as §2
[34] = Antiproliferative activity against rat multidrug-resistant L12 cells after 48 hrs by XTT assay; format: functional, cell-based; settings: L1.2, 48 h; procedure, shortened: as §2
[35] = Cell cycle arrest in KB/HeLa cells assessed as accumulation at G2M phase at 1 nM after 24 hrs by flow cytometric analysis; format: functional, cell-based; settings: Homo sapiens; procedure, shortened: as §1
[36] = Cell cycle arrest in KB/HeLa cells assessed as accumulation at G1 phase at 0.3 nM after 24 hrs by flow cytometric analysis; format: functional, cell-based; settings: Homo sapiens; procedure, shortened: as §1
NCI-H460 = test: Cytotoxicity against human NCI-H460 cells after 48 hrs by XTT assay; format: functional, cell-based; settings: NCI-H460, 48 h; procedure, shortened: as §2
[37] = Cell cycle arrest in KB/HeLa cells assessed as accumulation at S phase at 10 nM after 24 hrs by flow cytometric analysis; format: functional, cell-based; settings: Homo sapiens; procedure, shortened: as §1
[38] = Cell cycle arrest in KB/HeLa cells assessed as accumulation at S phase at 3.16 nM after 24 hrs by flow cytometric analysis; format: functional, cell-based; settings: Homo sapiens; procedure, shortened: as §1
RKO [39] = test: Cytotoxicity against human RKO cells after 48 hrs by XTT assay; format: functional, cell-based; procedure, shortened: as §2

IC50 (Tubulin [5]): 1200 nM
IC50 (L1210 [6]): 540 nM
IC50 (P388 [7]): 380 nM
EC50 [16]: 135 nM
IC50 (Tubulin [24]): 560 nM
IC50 (P388 [31]): 270 nM
IC50 (K562): 90 nM
IC50 (L1210 [33]): 460 nM
SMILES: COc1ccc(S(=O)(=O)Oc2c3ccccc3cc3ccccc23)cc1
Activity [1]: 61.4%
Activity [2]: 12.6%
Activity [3]: 26.2%
IC50 (SF-268): 340 nM
Activity [4]: 26%
Activity [8]: 56.4%
Activity [9]: 26.7%
IC50 (RKO [10]): > 9000 nM
IC50 [11]: 370 nM
Activity [12]: 94.4%
Activity [13]: 62.1%
Activity [14]: 26.8%
Activity [15]: 11.9%
IC50 (SK-OV-3): 250 nM
Activity [17]: 4.8%
Activity [18]: 8.4%
Activity [19]: 12.4%
Activity [20]: 11.4%
Activity [21]: 90.5%
IC50 [22]: 440 nM
Activity [23]: 61.8%
Activity [25]: 1.1%
Activity [26]: 0.8%
Activity [27]: 62.7%
Activity [28]: 11.4%
Activity [29]: 31%
Activity [30]: 61.8%
Activity [32]: 12.6%
IC50 [34]: 360 nM
Activity [35]: 11.7%
Activity [36]: 61.6%
IC50 (NCI-H460): 640 nM
Activity [37]: 25.5%
Activity [38]: 26%
IC50 (RKO [39]): 280 nM

From ChEMBL document CHEMBL1138290 (J Med Chem, 2007)
